Data as given in ChEMBL document CHEMBL1811814, “Synthesis and evaluation of indole, pyrazole, chromone and pyrimidine based conjugates for tumor growth inhibitory activities--development of highly efficacious cytotoxic agents” (Eur J Med Chem, 2010).

Legend:
Format in all cases: functional
Design in all cases: scale not given: the % may be the effect or the level left
[1] = test system: CCRF-CEM; test: Growth inhibition of human CCRF-CEM cells assessed tumor cell growth at 10^-5 M
In short: (§1)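 NCI 60-human-tumor-cell-line panel screen. Each compound was tested at a single concentration of 10^-5 M, and percent growth of tumor cells was recorded for each cell line. Growth inhibition was expressed from these percent-growth values.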

[2] = test system: NCI-H322M; test: Growth inhibition of human NCI-H322M cells assessed tumor cell growth at 10^-5 M; in short: as §1
[3] = test system: 786-0; test: Growth inhibition of human 786-0 cells assessed tumor cell growth at 10^-5 M; in short: as §1
[4] = test system: HOP-62; test: Growth inhibition of human HOP62 cells assessed tumor cell growth at 10^-5 M; in short: as §1
[5] = test system: UACC-62; test: Growth inhibition of human UACC62 cells assessed tumor cell growth at 10^-5 M
In short: (§2)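 Single-dose screen at 10^-5 M across the 60 human tumor cell line panel, run to NCI standards. The value is the percent growth of each cell line in the presence of compound. Compounds active at this dose moved on to five-concentration testing (10^-4 to 10^-8 M).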

[6] = test system: CAKI-1; test: Growth inhibition of human Caki1 cells assessed tumor cell growth at 10^-5 M; in short: as §1
[7] = test system: HL-60(TB); test: Growth inhibition of human HL-60(TB) cells assessed tumor cell growth at 10^-5 M
In short: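 HL-60(TB), part of the 60-line panel, tested at a single concentration of 10^-5 M. The read-out is percent tumor cell growth relative to untreated growth.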

[8] = test system: RXF 393; test: Growth inhibition of human RXF393 cells assessed tumor cell growth at 10^-5 M; in short: as §1
[9] = test system: HCT-116; test: Growth inhibition of human HCT116 cells assessed tumor cell growth at 10^-5 M; in short: as §1
[10] = test system: SN12C; test: Growth inhibition of human SN12C cells assessed tumor cell growth at 10^-5 M; in short: as §1
[11] = test system: MCF7; test: Growth inhibition of human MCF7 cells assessed tumor cell growth at 10^-5 M; in short: as §1
[12] = test system: SW-620; test: Growth inhibition of human SW620 cells assessed tumor cell growth at 10^-5 M; in short: as §2
[13] = test system: MDA-MB-435; test: Growth inhibition of human MDA-MB-435 cells assessed tumor cell growth at 10^-5 M; in short: as §1
[14] = test system: HOP-92; test: Growth inhibition of human HOP92 cells assessed tumor cell growth at 10^-5 M; in short: as §1
[15] = test system: OVCAR-5; test: Growth inhibition of human OVCAR5 cells assessed tumor cell growth at 10^-5 M; in short: as §1
[16] = test system: PC-3; test: Growth inhibition of human PC3 cells assessed tumor cell growth at 10^-5 M; in short: as §1
[17] = test system: HCC 2998; test: Growth inhibition of human HCC2998 cells assessed tumor cell growth at 10^-5 M; in short: as §1
[18] = Growth inhibition of human Hs 578T cells assessed tumor cell growth at 10^-5 M; in short: as §1
[19] = test system: SF-295; test: Growth inhibition of human SF295 cells assessed tumor cell growth at 10^-5 M; in short: as §1
[20] = test system: OVCAR-8; test: Growth inhibition of human OVCAR8 cells assessed tumor cell growth at 10^-5 M; in short: as §1
[21] = test system: LOX IMVI; test: Growth inhibition of human LOXIMVI cells assessed tumor cell growth at 10^-5 M; in short: as §1
[22] = test system: SK-MEL-2; test: Growth inhibition of human SK-MEL-2 cells assessed tumor cell growth at 10^-5 M; in short: as §1
[23] = test system: KM12; test: Growth inhibition of human KM12 cells assessed tumor cell growth at 10^-5 M; in short: as §1
[24] = test system: HCT-15; test: Growth inhibition of human HCT15 cells assessed tumor cell growth at 10^-5 M; in short: as §1
[25] = test system: T47D; test: Growth inhibition of human T47D cells assessed tumor cell growth at 10^-5 M; in short: as §2
[26] = test system: M14; test: Growth inhibition of human M14 cells assessed tumor cell growth at 10^-5 M; in short: as §1
[27] = test system: SNB-75; test: Growth inhibition of human SNB75 cells assessed tumor cell growth at 10^-5 M; in short: as §2
[28] = test system: NCI-H460; test: Growth inhibition of human NCI-H460 cells assessed tumor cell growth at 10^-5 M; in short: as §1
[29] = test system: SK-OV-3; test: Growth inhibition of human SKOV3 cells assessed tumor cell growth at 10^-5 M; in short: as §1
[30] = test system: SK-MEL-5; test: Growth inhibition of human SK-MEL-5 cells assessed tumor cell growth at 10^-5 M; in short: as §1
[31] = test system: UO-31; test: Growth inhibition of human UO31 cells assessed tumor cell growth at 10^-5 M; in short: as §2
[32] = test system: SNB-19; test: Growth inhibition of human SNB19 cells assessed tumor cell growth at 10^-5 M; in short: as §2
[33] = test system: Malme-3M; test: Growth inhibition of human MALME-3M cells assessed tumor cell growth at 10^-5 M; in short: as §1
[34] = test system: HT-29; test: Growth inhibition of human HT-29 cells assessed tumor cell growth at 10^-5 M; in short: as §1
[35] = test system: NCI-H226; test: Growth inhibition of human NCI-H226 cells assessed tumor cell growth at 10^-5 M; in short: as §1
[36] = test system: MDA-MB-468; test: Growth inhibition of human MDA-MB-468 cells assessed tumor cell growth at 10^-5 M; in short: as §1
[37] = test system: EKVX; test: Growth inhibition of human EKVX cells assessed tumor cell growth at 10^-5 M; in short: as §1
[38] = test system: OVCAR-4; test: Growth inhibition of human OVCAR4 cells assessed tumor cell growth at 10^-5 M; in short: as §1
[39] = test system: MOLT-4; test: Growth inhibition of human MOLT4 cells assessed tumor cell growth at 10^-5 M; in short: as §1
[40] = test system: UACC-257; test: Growth inhibition of human UACC257 cells assessed tumor cell growth at 10^-5 M; in short: as §2
[41] = test system: BT-549; test: Growth inhibition of human BT549 cells assessed tumor cell growth at 10^-5 M; in short: as §1
[42] = test system: SK-MEL-28; test: Growth inhibition of human SK-MEL-28 cells assessed tumor cell growth at 10^-5 M; in short: as §1
[43] = test system: A549; test: Growth inhibition of human A549 cells assessed tumor cell growth at 10^-5 M; in short: as §1
[44] = test system: MDA-MB-231; test: Growth inhibition of human MDA-MB-231 cells assessed tumor cell growth at 10^-5 M; in short: as §1
[45] = Growth inhibition of human […] cells assessed tumor cell growth at 10^-5 M; in short: as §1
[46] = test system: SF-268; test: Growth inhibition of human SF268 cells assessed tumor cell growth at 10^-5 M; in short: as §1
[47] = test system: A498; test: Growth inhibition of human A498 cells assessed tumor cell growth at 10^-5 M; in short: as §1
[48] = test system: NCI-H23; test: Growth inhibition of human NCI-H23 cells assessed tumor cell growth at 10^-5 M; in short: as §1
[49] = test system: SF-539; test: Growth inhibition of human SF539 cells assessed tumor cell growth at 10^-5 M; in short: as §1
[50] = test system: COLO 205; test: Growth inhibition of human COLO205 cells assessed tumor cell growth at 10^-5 M; in short: as §1
[51] = test system: SR; test: Growth inhibition of human SR cells assessed tumor cell growth at 10^-5 M; in short: as §2
[52] = test system: ACHN; test: Growth inhibition of human ACHN cells assessed tumor cell growth at 10^-5 M; in short: as §1
[53] = test system: DU-145; test: Growth inhibition of human DU145 cells assessed tumor cell growth at 10^-5 M; in short: as §1
[54] = test system: U-251; test: Growth inhibition of human U251 cells assessed tumor cell growth at 10^-5 M; in short: as §2
[55] = test system: OVCAR-3; test: Growth inhibition of human OVCAR3 cells assessed tumor cell growth at 10^-5 M; in short: as §1
[56] = test system: NCI/ADR-RES; test: Growth inhibition of human NCI/ADR-RES cells assessed tumor cell growth at 10^-5 M; in short: as §1
[57] = test system: K562; test: Growth inhibition of human K562 cells assessed tumor cell growth at 10^-5 M; in short: as §1
[58] = test system: IGROV-1; test: Growth inhibition of human IGROV1 cells assessed tumor cell growth at 10^-5 M; in short: as §1
[59] = test system: NCI-H522; test: Growth inhibition of human NCI-H522 cells assessed tumor cell growth at 10^-5 M; in short: as §1
[60] = test system: TK-10; test: Growth inhibition of human TK10 cells assessed tumor cell growth at 10^-5 M; in short: as §2

SMILES: CC1=NN(c2cccc(Cl)c2)C(=O)/C1=C\c1coc2ccccc2c1=O
- Activity [1]: 97.52%
- Activity [2]: 121.02%
- Activity [3]: 77.33%
- Activity [4]: 110.49%
- Activity [5]: 92.44%
- Activity [6]: 96.64%
- Activity [7]: 106.16%
- Activity [8]: 96.69%
- Activity [9]: 106.06%
- Activity [10]: 100.25%
- Activity [11]: 86.4%
- Activity [12]: 98.74%
- Activity [13]: 110.64%
- Activity [14]: 91.19%
- Activity [15]: 93.56%
- Activity [16]: 108.19%
- Activity [17]: 94.86%
- Activity [18]: 96.45%
- Activity [19]: 127.24%
- Activity [20]: 99.11%
- Activity [21]: 92.97%
- Activity [22]: 96.49%
- Activity [23]: 113.31%
- Activity [24]: 92.73%
- Activity [25]: 92.99%
- Activity [26]: 63.48%
- Activity [27]: 94.9%
- Activity [28]: 112.85%
- Activity [29]: 103.95%
- Activity [30]: 109.62%
- Activity [31]: 82.13%
- Activity [32]: 102.59%
- Activity [33]: 107.7%
- Activity [34]: 114.92%
- Activity [35]: 93.17%
- Activity [36]: 106.03%
- Activity [37]: 110.36%
- Activity [38]: 99.9%
- Activity [39]: 102.14%
- Activity [40]: 98.36%
- Activity [41]: 98.21%
- Activity [42]: 109.94%
- Activity [43]: 102.67%
- Activity [44]: 98.59%
- Activity [45]: 72.35%
- Activity [46]: 101.34%
- Activity [47]: 114.05%
- Activity [48]: 88.35%
- Activity [49]: 95.06%
- Activity [50]: 138.42%
- Activity [51]: 96.27%
- Activity [52]: 96.23%
- Activity [53]: 115.23%
- Activity [54]: 97.41%
- Activity [55]: 123.01%
- Activity [56]: 87.3%
- Activity [57]: 109.12%
- Activity [58]: 105.92%

SMILES: O=C1/C(=C\c2cn(C(=O)c3ccccc3)c3ccccc23)c2ccccc2N1c1c(Cl)cccc1Cl
- Activity [1]: 111.2%
- Activity [2]: 111.9%
- Activity [3]: 90.7%
- Activity [4]: 94.2%
- Activity [5]: 95.4%
- Activity [6]: 86.4%
- Activity [7]: 102.5%
- Activity [8]: 150.7%
- Activity [9]: 94%
- Activity [10]: 89.5%
- Activity [11]: 95.7%
- Activity [12]: 104.6%
- Activity [13]: 115.5%
- Activity [14]: 79.8%
- Activity [15]: 94.2%
- Activity [16]: 71.8%
- Activity [17]: 101.6%
- Activity [18]: 107.3%
- Activity [19]: 126.6%
- Activity [20]: 113.1%
- Activity [21]: 97.6%
- Activity [22]: 102.9%
- Activity [23]: 111.3%
- Activity [24]: 66.3%
- Activity [25]: 92.4%
- Activity [26]: 104.2%
- Activity [27]: 82.2%
- Activity [28]: 111.1%
- Activity [29]: 111.6%
- Activity [30]: 107.1%
- Activity [31]: 76.9%
- Activity [33]: 106%
- Activity [34]: 103.4%
- Activity [35]: 94.8%
- Activity [36]: 97.7%
- Activity [37]: 97.7%
- Activity [38]: 99.5%
- Activity [39]: 89.6%
- Activity [40]: 123.3%
- Activity [41]: 106.5%
- Activity [42]: 113.4%
- Activity [43]: 110%
- Activity [44]: 103.3%
- Activity [45]: 100.6%
- Activity [46]: 99.9%
- Activity [47]: 102.8%
- Activity [48]: 97.2%
- Activity [49]: 104%
- Activity [59]: 90.9%
- Activity [60]: 118.8%
- Activity [50]: 122.5%
- Activity [51]: 99.5%
- Activity [52]: 97.6%
- Activity [53]: 119.5%
- Activity [54]: 88.4%
- Activity [55]: 116.1%
- Activity [56]: 99.7%
- Activity [57]: 114.6%
- Activity [58]: 99.2%
